Activity calls are given as the source filed them.
Tests used:
Mus musculus [1] = test: Inhibition of FAAH in orally dosed C57B1/6J mouse brain membrane after 4 hrs; assay type: functional, organism-based
In short: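 Oral dosing used male C57Bl/6J mice (6-8 weeks) given inhibitor in PEG300 vehicle at 4 ul g^-1, handled as for i.p. dosing. Brains were taken 4 h later for analysis of brain membrane hydrolase activity.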

Mus musculus [2] = test: Induction of hypothermia in C57B1/6J mouse at 16 mg/kg, ip pretreated with rimonabant; assay type: functional, organism-based; design: dose 16 mg/kg
In short: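 Male C57Bl/6J mice, 6-8 weeks, 20-26 g, given 16 mg kg^-1 i.p. in 4:1 v/v PEG300:Tween80 at 4 μl g^-1; vehicle controls received PEG300:Tween80 alone. Cannabinoid effects were scored in the tetrad test.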

[3] = molecular target: T1, Cytosolic phospholipase A2 (Homo sapiens) (UniProt P47712); test: Inhibition of recombinant cPLA2 4a expressed in HEK293 cells at 20 uM by radiolabeled TLC assay; assay type: cell-based
T1 sequence (whole entry): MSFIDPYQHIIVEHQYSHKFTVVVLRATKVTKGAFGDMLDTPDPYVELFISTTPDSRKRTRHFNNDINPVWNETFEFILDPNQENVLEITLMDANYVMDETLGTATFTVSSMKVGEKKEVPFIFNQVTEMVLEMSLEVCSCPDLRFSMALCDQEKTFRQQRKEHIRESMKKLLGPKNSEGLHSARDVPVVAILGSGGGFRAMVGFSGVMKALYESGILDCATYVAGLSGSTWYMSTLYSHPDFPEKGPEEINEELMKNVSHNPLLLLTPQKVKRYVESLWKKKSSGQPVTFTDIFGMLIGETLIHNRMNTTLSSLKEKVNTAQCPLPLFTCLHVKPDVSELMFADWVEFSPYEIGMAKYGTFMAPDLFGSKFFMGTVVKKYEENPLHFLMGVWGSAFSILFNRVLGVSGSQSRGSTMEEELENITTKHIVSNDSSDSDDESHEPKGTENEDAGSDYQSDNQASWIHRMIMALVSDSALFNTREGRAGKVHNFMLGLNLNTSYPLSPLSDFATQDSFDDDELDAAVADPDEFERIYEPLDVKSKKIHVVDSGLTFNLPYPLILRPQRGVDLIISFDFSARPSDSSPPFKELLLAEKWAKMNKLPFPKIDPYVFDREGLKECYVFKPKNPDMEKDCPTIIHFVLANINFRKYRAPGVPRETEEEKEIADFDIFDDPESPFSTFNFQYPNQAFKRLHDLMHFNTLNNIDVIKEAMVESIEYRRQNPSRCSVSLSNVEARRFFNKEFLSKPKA

Mus musculus [4] = test: Inhibition of FAAH in C57B1/6J mouse brain membrane at 16 mg/kg, ip after 4 hrs by competitive activity-based protein profiling-MudPIT method; assay type: functional, organism-based; design: dose 16 mg/kg
In short: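 After i.p. dosing in 4:1 PEG300:Tween80, male C57Bl/6J mice were killed at 4 h. Brain membrane proteomes from treated and vehicle mice were labelled with FP-biotin. Labelled proteins were enriched on avidin, digested on-bead with trypsin and analysed by multidimensional LC-MS. Proteins were identified by SEQUEST, and dosed samples were compared with vehicle.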

Mus musculus [5] = test: Inhibition of MAGL in C57B1/6J mouse brain membrane at 4 mg/kg, ip after 4 hrs by competitive activity-based protein profiling method relative to control; assay type: functional; conditions: route intraperitoneal
In short: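 Male C57Bl/6J mice (6-8 weeks, 20-26 g) dosed i.p. in 4:1 v/v PEG300:Tween80 vehicle at 4 ul g^-1; killed 4 h post-dose. Brain membrane proteomes were then labelled with FP-rhodamine (2 μM, 30 min, room temperature), resolved by SDS-PAGE and scanned in-gel for fluorescence. MAGL signal was compared with vehicle-treated controls.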

Mus musculus [6] = test: Antinociceptive activity against C57B1/6J mouse at assessed as latency in reaction time required for thermal stimulus-induced tail flicking at 16 mg/kg, ip after 2 hrs; assay type: functional, organism-based; design: dose 16 mg/kg
In short: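 Tail immersion assay of thermal pain in male C57Bl/6J mice, 6-8 weeks. Dose 16 mg kg^-1 i.p. in 4:1 v/v PEG300:Tween80 at 4 μl g^-1, with vehicle controls.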

[7] = molecular target: T2, Diacylglycerol lipase-beta (Homo sapiens) (UniProt Q8NCG7); test: Inhibition of recombinant DAGLbeta expressed in HEK293 cells assessed as hydrolysis of 1-stearoyl-2-arachidonoyl-glycerol to 2-AG at 10 uM after 30 mins by LC-MS method; assay type: cell-based
T2 sequence (whole entry): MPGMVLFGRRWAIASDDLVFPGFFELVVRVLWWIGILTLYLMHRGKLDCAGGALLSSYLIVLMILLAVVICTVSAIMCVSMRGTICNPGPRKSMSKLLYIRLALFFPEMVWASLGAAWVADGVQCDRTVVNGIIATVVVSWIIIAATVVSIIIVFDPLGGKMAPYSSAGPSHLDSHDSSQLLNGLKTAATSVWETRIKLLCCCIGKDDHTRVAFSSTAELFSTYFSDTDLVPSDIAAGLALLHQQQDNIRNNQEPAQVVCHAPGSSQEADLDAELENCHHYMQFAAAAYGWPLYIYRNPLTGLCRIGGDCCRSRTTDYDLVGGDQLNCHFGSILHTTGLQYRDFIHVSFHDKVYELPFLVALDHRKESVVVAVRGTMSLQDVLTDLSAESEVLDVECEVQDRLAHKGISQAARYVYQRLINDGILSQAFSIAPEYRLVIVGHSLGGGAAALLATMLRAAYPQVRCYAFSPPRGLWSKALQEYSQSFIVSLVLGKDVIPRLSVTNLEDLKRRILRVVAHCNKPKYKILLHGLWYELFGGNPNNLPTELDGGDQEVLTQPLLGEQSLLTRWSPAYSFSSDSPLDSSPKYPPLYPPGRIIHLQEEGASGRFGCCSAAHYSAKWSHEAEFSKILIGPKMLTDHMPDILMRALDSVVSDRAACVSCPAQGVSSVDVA

Mus musculus [8] = test: Inhibition of DPP9 in C57B1/6J mouse brain membrane at 16 mg/kg, ip after 4 hrs by competitive activity-based protein profiling-MudPIT method; assay type: functional, organism-based; design: dose 16 mg/kg
In short: (§1)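 Mice were dosed 16 mg kg^-1 i.p. or vehicle and killed at 4 h. Brain membrane proteomes were labelled with FP-biotin, avidin-enriched, trypsin-digested on bead, analysed by multidimensional LC-MS and identified by SEQUEST.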

Mus musculus [9] = test: Inhibition of BAT5 in C57B1/6J mouse brain membrane at 16 mg/kg, ip after 4 hrs by competitive activity-based protein profiling-MudPIT method; assay type: functional, organism-based; design: dose 16 mg/kg; in short: as §1
Mus musculus [10] = test: Inhibition of FAAH in C57B1/6J mouse brain membrane assessed as elevated level of N-acylethanolamine at 10 mg/kg, ip by competitive activity-based protein profiling method; assay type: functional, organism-based; design: dose 10 mg/kg
Mus musculus [11] = test: Change in arachidonic acid levels in intraperitoneally dosed C57B1/6J mouse brain by LC-MS; assay type: functional, organism-based
In short: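 Male C57Bl/6J mice given 4, 8, 16 or 40 mg kg^-1 i.p. in 4:1 PEG300:Tween80 at 4 μl g^-1, or vehicle, and killed after 4 h. Whole-brain lipids were quantified by LC-MS.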

Mus musculus [12] = test: Inhibition of ABHD12 in C57B1/6J mouse brain membrane at 16 mg/kg, ip after 4 hrs by competitive activity-based protein profiling-MudPIT method; assay type: functional, organism-based; design: dose 16 mg/kg; in short: as §1

O=C(Oc1ccc([N+](=O)[O-])cc1)N1CCC(C(O)(c2ccc3c(c2)OCO3)c2ccc3c(c2)OCO3)CC1
5: fold change (FC) (Mus musculus [5])
inactive: Activity (Mus musculus [2]) | inhibition [3] | inhibition (Mus musculus [4]) | inhibition [7] | inhibition (Mus musculus [8]) | inhibition (Mus musculus [9]) | Activity (Mus musculus [11]) | inhibition (Mus musculus [12])
active: inhibition (Mus musculus [1]) | Activity (Mus musculus [6]) | inhibition (Mus musculus [10])
